Hit rate of the full screen: of about 24,000 compounds, fewer than 10 were called active. No stated cut-off is given here; in the data, active means caspase activation above about 5.9%; inconclusive means no clear call, values can overlap the other calls; inactive means below about 2.2%. The list is a sample of the results.
assay: Bcl2-A1 antagonists releasing BIM, apoptosis – cell-based, luminescence, HTS, two replicates, primary screen (AID 2465); settings: MEF A1-2A-BIM cells, caspase-Glo luminescence, 3 h; hits give high values; percent of clofoctol response, DMSO zero; concentration not given here
Method in brief: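 Material: A1-2A-BIM-expressing MEF cells. Buffer or medium: RPMI-1640 plus 10% FBS. Incubation: cells settled overnight, compound exposure 3 h at 37 °C, 5% CO2. Signal: Caspase-Glo 3/7 luminescence, 1 h at room temperature.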

Caspase activation, inactive:
C[C@@H]1CN([C@@H](C)CO)C(=O)c2cc(NC(=O)CCCCCC(=O)Nc3ccccc3N)ccc2O[C@@H](C)CCCCO[C@@H]1CN(C)CC1CCCCC1 0.522%, C[C@@H]1CCCCO[C@@H](CN(C)C(=O)C2CCCCC2)[C@H](C)CN([C@H](C)CO)C(=O)c2cc(NC(=O)Cc3ccccc3)ccc2O1 3.18%, C[C@@H]1CCCCO[C@@H](CN(C)S(=O)(=O)c2cccs2)[C@H](C)CN([C@H](C)CO)C(=O)c2cc(NC(=O)CCCN(C)C)ccc2O1 0.621%, Cc1ccc(S(=O)(=O)N(C)C[C@@H]2Oc3ccc(NC(=O)NC4CCCCC4)cc3C(=O)N([C@@H](C)CO)C[C@H]2C)cc1 -0.781%, C[C@H](CO)N1C[C@H](C)[C@H](CN(C)C(=O)Nc2ccccc2)Oc2c(NC(=O)Nc3ccc(C(F)(F)F)cc3)cccc2C1=O -0.159%, C[C@@H]1CCCCO[C@@H](CN(C)Cc2ccc(Cl)c(Cl)c2)[C@H](C)CN([C@@H](C)CO)C(=O)c2cc(NS(C)(=O)=O)ccc2O1 -0.491%, Cc1ccc(S(=O)(=O)Nc2ccc3c(c2)C(=O)N([C@@H](C)CO)C[C@@H](C)[C@H](CN(C)Cc2ccc4c(c2)OCO4)OCCCC[C@@H](C)O3)cc1 0.694%, C[C@H](CO)N1C[C@H](C)[C@@H](CN(C)C(=O)Nc2ccc(F)cc2)OCCCC[C@H](C)Oc2ccc(NC(=O)c3ccncc3)cc2C1=O 0.454%, CC(C)NC(=O)Nc1ccc2c(c1)C(=O)N([C@H](C)CO)C[C@@H](C)[C@@H](CN(C)Cc1ccncc1)O2 1.1%, C[C@@H]1CN([C@@H](C)CO)C(=O)c2cccc(NS(=O)(=O)c3ccccc3)c2O[C@@H]1CN(C)S(=O)(=O)c1ccc(F)cc1 0.0248%, COc1ccc(S(=O)(=O)Nc2ccc3c(c2)C(=O)N([C@@H](C)CO)C[C@@H](C)[C@H](CN(C)Cc2ccc(C(F)(F)F)cc2)OCCCC[C@@H](C)O3)cc1 -1.2%, C[C@H]1CN([C@@H](C)CO)C(=O)Cc2cc(NS(=O)(=O)c3ccccc3)ccc2O[C@@H]1CN(C)Cc1ccc(C(=O)Nc2ccccc2N)cc1 1.17%, Cc1noc(C)c1NC(=O)N(C)C[C@@H]1OCCCC[C@@H](C)Oc2ccc(NC(=O)C3CCCCC3)cc2C(=O)N([C@@H](C)CO)C[C@H]1C -0.914%, C[C@H]1CN([C@@H](C)CO)C(=O)Cc2cc(NC(=O)C3CCCCC3)ccc2O[C@H]1CN(C)C(=O)Nc1ccc(C(F)(F)F)cc1 0.751%

Source: PubChem BioAssay AID2465 (Broad Institute, 2010)
